The target in data set [1] is T1, Indoleamine 2,3-dioxygenase 1 (Homo sapiens, UniProt P14902). The data set can be described thus: Inhibition of IDO1 in IFN-gamma/LPS induced human whole blood assessed as tryptophan/kynurenine level measured after 18 hrs by RapidFire mass spectrometry. In kind it is tissue-based.
Data set [2] in a line: Metabolic stability in mouse liver microsomes assessed as parent compound remaining at 0.5 uM after 10 mins. The settings on record: read-out: Stabilty. The format is ADME, Microsome. The gist of the method: (§1)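 Parent compound at 0.5 μM incubated 10 min with 1 mg/mL human, mouse or rat liver microsomes; fraction of parent remaining reported; average of N = 2 unless noted.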
For orientation: Microsomes from liver hold many membrane-bound enzymes, among them those of drug oxidation.

For data set [3], the target named is Indoleamine 2,3-dioxygenase 1 (Mus musculus, UniProt P28776). The experiment in a line: Inhibition of IDO1 in recombinant IFN-gamma induced mouse M109 cells incubated for 18 hrs by fluorescence microplate reader assay. In kind it is cell-based. The gist of the method:
(§2)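 HeLa (human) or M109 (murine) cells induced with IFNγ to express IDO1, then cellular IDO1 activity measured; values are the average of N = 2 unless noted.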

Data set [4] in a line: Metabolic stability in rat liver microsomes assessed as parent compound remaining at 0.5 uM after 10 mins. The format is ADME, Microsome. The settings on record: read-out: Stabilty. The gist of the method:
as §1

A short description of data set [5]: Metabolic stability in human liver microsomes assessed as parent compound remaining at 0.5 uM after 10 mins. In kind it is ADME, Microsome. The settings on record: read-out: Stabilty. In short, it runs like this:
as §1

In data set [6] the target is T1, Indoleamine 2,3-dioxygenase 1. The data set can be described thus: Inhibition of IDO1 in recombinant IFN-gamma induced human HeLa cells incubated for 18 hrs by fluorescence microplate reader assay. In short, it runs like this:
as §2

pIC50: −log10 of the molar value.

Sequence of Indoleamine 2,3-dioxygenase 1 (Mus musculus, UniProt P28776) (P28776 whole entry): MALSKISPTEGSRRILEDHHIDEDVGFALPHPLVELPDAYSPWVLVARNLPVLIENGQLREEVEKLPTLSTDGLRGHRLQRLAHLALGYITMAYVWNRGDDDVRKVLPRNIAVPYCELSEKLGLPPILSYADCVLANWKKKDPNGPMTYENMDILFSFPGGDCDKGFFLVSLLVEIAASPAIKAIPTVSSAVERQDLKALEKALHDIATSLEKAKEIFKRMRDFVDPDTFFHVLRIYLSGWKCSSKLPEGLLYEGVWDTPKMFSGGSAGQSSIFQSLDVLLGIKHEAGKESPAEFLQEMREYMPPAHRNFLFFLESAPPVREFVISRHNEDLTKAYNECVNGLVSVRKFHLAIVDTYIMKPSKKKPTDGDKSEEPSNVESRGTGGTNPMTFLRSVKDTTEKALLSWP
T1 sequence (P14902 whole entry): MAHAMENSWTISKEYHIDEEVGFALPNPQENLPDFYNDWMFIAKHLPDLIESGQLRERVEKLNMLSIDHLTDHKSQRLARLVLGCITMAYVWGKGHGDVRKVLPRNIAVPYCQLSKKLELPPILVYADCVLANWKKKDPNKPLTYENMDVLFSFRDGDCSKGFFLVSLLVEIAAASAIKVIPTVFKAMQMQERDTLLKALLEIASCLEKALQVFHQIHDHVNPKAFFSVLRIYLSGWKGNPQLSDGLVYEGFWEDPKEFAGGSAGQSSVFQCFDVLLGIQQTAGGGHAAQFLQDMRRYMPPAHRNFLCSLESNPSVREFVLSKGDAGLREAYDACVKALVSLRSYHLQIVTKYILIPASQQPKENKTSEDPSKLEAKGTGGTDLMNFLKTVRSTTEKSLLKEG

By pIC50 is commonly meant the negative decadic logarithm of the IC50, by convention in mol/L. In the case of `CCC(c1nc2ccc(Cl)cc2[nH]1)[C@H]1CC[C@H](Oc2ccnc3ccccc23)CC1` (some centres not stated), the pIC50 in data set [1] is 7.44; in data set [3] it was 7.28; in data set [6], 8.15. Moreover, the results for the remaining at 10 min, 0.5 µM in data set [2], in data set [4] and in data set [5] were 82%, 80% and 84%, respectively.
Regarding `CCC(Nc1nnc(-c2ccc(OC)cc2)o1)[C@H]1CC[C@@H](c2ccnc3c(F)cc(F)cc32)CC1` (some centres not stated), the results for the negative logarithm of the IC50 (pIC50) in data set [1], in data set [3] and in data set [6] were 7.85, 7.44 and 8.52, respectively. Further, the figures for the remaining at 10 min, 0.5 µM in data set [2], in data set [4] and in data set [5] were 8%, 52% and 54%, respectively.
Turning to `C[C@@H](c1ncc(-c2ccc(Cl)cc2)[nH]1)[C@H]1CC[C@@H](c2ccnc3ccc(F)cc32)CC1`, the remaining at 10 min, 0.5 µM was determined as 59% in data set [2], 3% in data set [4] and 58% in data set [5]. Moreover, the negative logarithm of the IC50 (pIC50) in data set [3] is 7.10; in data set [6] it was 7.96.
Regarding `C[C@@H](c1nnc(-c2ccc(Cl)cc2)[nH]1)[C@H]1CC[C@@H](c2ccnc3ccc(F)cc32)CC1`, the results for the remaining at 10 min, 0.5 µM in data set [2], in data set [4] and in data set [5] were 69%, 82% and 88%, respectively. Further, the pIC50 is 6.54 in data set [3] and 7.70 in data set [6].
The corresponding values for `COc1ccc(-c2nnc(N[C@H](C)[C@H]3CC[C@@H](c4ccnc5ccc(F)cc54)CC3)o2)cc1` are 17%, 35%, 64%, 7.85 and 8.52.
Turning to `CCC(c1nc2ccc(Cl)cc2[nH]1)[C@H]1CC[C@@H](c2ccnc3ccc(F)cc32)CC1` (some centres not stated), the negative-log IC50 (pIC50) is 8.05 in data set [1], 8.52 in data set [3] and 8.70 in data set [6]. Moreover, the remaining at 10 min, 0.5 µM came to 49% in data set [2], 27% in data set [4] and 82% in data set [5].
For the compound `CCC(c1nc2ncc(Cl)cc2[nH]1)[C@H]1CC[C@@H](c2ccnc3ccc(F)cc32)CC1` (some centres not stated), the pIC50 is 8.22 in data set [1], 8.30 in data set [3] and 8.70 in data set [6]. The remaining at 10 min, 0.5 µM was 7% in data set [2], 35% in data set [4] and 78% in data set [5].
For the compound `CCC(Nc1nnc(-c2ccc(OC)cc2)o1)[C@H]1CC[C@@H](c2ccnc3ccc(F)cc32)CC1` (some centres not stated), the values for the pIC50 in data set [1], in data set [3] and in data set [6] were 7.80, 7.51 and 8.22, respectively. Moreover, the remaining at 10 min, 0.5 µM in data set [2] was 31%; in data set [4] it was 45%; in data set [5], 66%.
`C[C@@H](c1nc2ccc(Cl)cc2[nH]1)[C@H]1CC[C@@H](c2ccnc3ccc(F)cc32)CC1`: the values for the negative-log IC50 (pIC50) in data set [1] and in data set [6] were 7.49 and 8.52, respectively. Also, the remaining at 10 min, 0.5 µM in data set [4] came out at 8%.
`C[C@@H](c1ncc(-c2ccc(Cl)cc2)o1)[C@H]1CC[C@@H](c2ccnc3ccc(F)cc32)CC1`: the remaining at 10 min, 0.5 µM in data set [2] was found to be 78%; in data set [4], 62%; in data set [5] it was 97%. In addition, the pIC50 in data set [3] was 6.20; in data set [6], 6.31.
Take `CCOCC(Nc1nnc(-c2ccc(OC)cc2)o1)[C@H]1CC[C@@H](c2ccnc3ccc(C(F)(F)F)cc32)CC1` (some centres not stated): the pIC50 is 7.02 in data set [1], 7.24 in data set [3] and 7.89 in data set [6]. In addition, the remaining at 10 min, 0.5 µM came to 41% in data set [2], 53% in data set [4] and 60% in data set [5].
Turning to `CCC(Nc1nnc(-c2ccc(OC)cc2)o1)[C@H]1CC[C@@H](c2ccnc3ccc(C(F)(F)F)cc32)CC1` (some centres not stated), the negative logarithm of the IC50 (pIC50) in data set [1] is 7.30; in data set [3] it was 8.22; in data set [6], 8.52. Also, the remaining at 10 min, 0.5 µM in data set [2] is 39%; in data set [4] it was 100%; in data set [5], 83%.
Regarding `C[C@@H](c1nc2ncc(Cl)cc2[nH]1)[C@H]1CC[C@@H](c2ccnc3ccc(F)cc32)CC1`, the pIC50 in data set [1] is 7.41; in data set [3], 7.44; in data set [6] it was 8.40. In addition, the remaining at 10 min, 0.5 µM in data set [2] was 22%; in data set [4], 17%; in data set [5], 67%.
With `C[C@@H](c1nnc(-c2ccc(Cl)cc2)o1)[C@H]1CC[C@@H](c2ccnc3ccc(F)cc32)CC1`, the remaining at 10 min, 0.5 µM in data set [2] came out at 41%; in data set [4], 23%; in data set [5] it was 68%. Also, the figures for the pIC50 in data set [3] and in data set [6] were 6.46 and 6.62, respectively.
The matching figures for `C[C@@H](c1nc2ccc(F)cc2[nH]1)[C@H]1CC[C@@H](c2ccnc3ccc(F)cc32)CC1`: 5%, 0%, 42%, 7.66 and 8.52.
Regarding `COCC(Nc1nnc(-c2ccc(OC)cc2)o1)[C@H]1CC[C@@H](c2ccnc3ccc(F)cc32)CC1` (some centres not stated), the values for the pIC50 in data set [1], in data set [3] and in data set [6] were 7.51, 7.36 and 8.52, respectively. The remaining at 10 min, 0.5 µM was 19% in data set [2], 24% in data set [4] and 57% in data set [5].
As to `COc1ccc(Nc2nnc([C@H](C)[C@H]3CC[C@@H](c4ccnc5ccc(F)cc54)CC3)o2)cc1`, the results for the remaining at 10 min, 0.5 µM in data set [2], in data set [4] and in data set [5] were 2%, 0.4% and 18%, respectively. The negative logarithm of the IC50 (pIC50) in data set [3] was 6.35; in data set [6] it was 6.78.

The values above are taken from ChEMBL document CHEMBL4715934, “Discovery of Imidazopyridines as Potent Inhibitors of Indoleamine 2,3-Dioxygenase 1 for Cancer Immunotherapy” (ACS Med Chem Lett, 2021).
